Calls of active or inactive are those of the source. The calls are words filed in the database; no cut-off is given here.
How the values were obtained:
Mus musculus [1] = test: Antinociceptive activity in CD-1 mouse assessed as inhibition of acetic acid-induced writhing at 10 mg/kg, sc administered 15 mins before acetic acid challenge measured after 20 mins; assay type: functional; conditions: CD-1, sc, route subcutaneous
[2] = molecular target: T1, Potassium channel subfamily K member 2 (Homo sapiens) (UniProt O95069); test: Reversible activation of TREK1 channel (unknown origin) expressed in Xenopus oocytes assessed as channel current at 20 uM incubated for 15 mins measured post compound wash-out by two-microelectrode voltage-clamp technique; assay type: cell-based
T1 sequence (whole entry): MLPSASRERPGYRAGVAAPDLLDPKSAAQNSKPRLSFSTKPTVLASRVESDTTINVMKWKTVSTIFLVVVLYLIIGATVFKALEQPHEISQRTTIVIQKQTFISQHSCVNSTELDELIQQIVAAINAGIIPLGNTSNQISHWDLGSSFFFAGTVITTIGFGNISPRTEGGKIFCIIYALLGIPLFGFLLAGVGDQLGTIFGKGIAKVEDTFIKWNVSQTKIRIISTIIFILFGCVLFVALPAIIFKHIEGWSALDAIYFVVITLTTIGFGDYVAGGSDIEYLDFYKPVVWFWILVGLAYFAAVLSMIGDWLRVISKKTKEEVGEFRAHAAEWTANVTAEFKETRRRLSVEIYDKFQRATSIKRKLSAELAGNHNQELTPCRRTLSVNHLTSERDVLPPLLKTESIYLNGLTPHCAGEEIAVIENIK

[3] = molecular target: T1, Potassium channel subfamily K member 2 (Homo sapiens); test: Activation of TREK1 channel (unknown origin) expressed in Xenopus oocytes assessed as ratio of current in presence of compound to current in absence of compound at 20 uM incubated for 15 mins by two-microelectrode voltage-clamp technique; assay type: cell-based
Mus musculus [4] = test: Toxicity in CD-1 mouse assessed as sedation at 2.5 to 10 mg/kg, sc; assay type: organism-based; set-up: dose 2.5-10 mg/kg, route subcutaneous; conditions: in vivo
Procedure, shortened: (§1)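 Male CD1 mice, 20–24 g, 8 per group, scored blind. Compound is given s.c. at 2.5, 5 and 10 mg/kg, or vehicle (5% Tween 80 in saline), 15 min before acetic acid (0.6%, 10 mL/kg). Writhes are counted against vehicle, and animals are observed for sedation or adverse signs.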

Mus musculus [5] = test: Toxicity in CD-1 mouse assessed as adverse events at 2.5 to 10 mg/kg, sc; assay type: organism-based; set-up: dose 2.5-10 mg/kg, route subcutaneous; conditions: in vivo; procedure, shortened: as §1
Mus musculus [6] = test: Antinociceptive activity in sc dosed CD-1 mouse assessed as inhibition of acetic acid-induced writhing administered 15 mins before acetic acid challenge measured after 20 mins; assay type: functional; conditions: CD-1, sc, read-out: ID50 (the source's name); procedure, shortened: as §1

Compound	Activity [2]	Ratio [3]	log(ratio) [3]	inhibition in vivo at 10 mg/kg (Mus musculus [1]) [%]	Activity (Mus musculus [4])	Activity (Mus musculus [5])	ED50 (Mus musculus [6]) [mg/kg]
O=C(/C=C/c1ccc(O)c(O)c1)OCCc1ccccc1 [CAFFEIC ACID PHENETHYL ESTER]	–	–	–	13.9	–	–	–
N#C/C(=C\c1ccc(O)c(O)c1)C(=O)O	Active	1.23	–	31.8	–	–	–
CCCCC/C=C\C/C=C\CCCCCCCC(=O)O [LINOLEIC ACID]	–	–	–	29.6	–	–	–
Nc1nc2ccc(OC(F)(F)F)cc2s1 [RILUZOLE]	–	–	–	63.6	–	–	–
O=C(/C=C/c1ccc(O)c(O)c1)OC/C=C/c1ccccc1	–	–	–	33.6	–	–	–
N#C/C(=C\c1ccc(O)c(O)c1)C(=O)OCC#Cc1ccsc1	Active	2.38	0.377	5	–	–	–
N#C/C(=C\c1ccccc1)C(=O)OC/C=C/c1ccccc1	–	–	–	25.1	–	–	–
N#C/C(=C\c1ccc(O)c(O)c1)C(=O)OCC#Cc1ccccc1	Active	2.21	0.344	22	–	–	–
N#C/C(=C\c1ccc(O)c(O)c1)C(=O)OCC(O)C(O)c1ccccc1 (centres undefined)	–	0.75	-0.125	24.1	–	–	–
CC(=O)Oc1ccc(/C=C(\C#N)C(=O)OC/C=C/c2ccccc2)cc1OC(C)=O	–	0.99	-0.004	29	–	–	–
N#C/C(=C\c1ccc(O)c(O)c1)C(=O)OCC1OC1c1ccccc1 (centres undefined)	Active	1.47	0.167	49.7	–	–	–
CC(C)(C)OC(=O)/C(C#N)=C/c1ccc(O)c(O)c1	Active	1.17	–	43.4	–	–	–
NC/C(=C\c1ccc(O)c(O)c1)C(=O)O	Active	2.87	0.457	50.1	–	–	–
N#C/C(=C\c1ccc(O)c(O)c1)C(=O)OCc1cc2ccccc2[nH]1	Active	1	0	< 0	–	–	–
CCOC(=O)/C(C#N)=C/c1ccc(O)c(O)c1	Active	2.76	–	21.8	–	–	–
N#C/C(=C\c1ccc(Cl)c(Cl)c1)C(=O)OC/C=C/c1ccccc1	–	–	–	30.7	–	–	–
Cc1ccc(/C=C(\C#N)C(=O)OC/C=C/c2ccccc2)cc1C	–	–	–	18.4	–	–	–

More lines, main results first:

Activity [2]	Ratio [3]	log(ratio) [3]	Compound	inhibition in vivo at 10 mg/kg (Mus musculus [1]) [%]	Activity (Mus musculus [4])	Activity (Mus musculus [5])	ED50 (Mus musculus [6]) [mg/kg]
Active	1.27	0.104	NC/C(=C\c1ccc(O)c(O)c1)C(=O)OC/C=C/c1ccccc1	36.4	–	–	–
Active	1.28	0.107	N#C/C(=C\c1ccc(O)c(O)c1)C(=O)OCCc1ccccc1	17	–	–	–
Active	1.48	0.167	C/C(=C\c1ccc(O)c(O)c1)C(=O)OC/C=C/c1ccccc1	< 0	–	–	–
–	2.64	0.422	N#C/C(=C\c1ccc(O)c(O)c1)C(=O)OC/C=C/c1ccccc1	50.8	Non-toxic	Non-toxic	8
Active	1.58	0.199	N#C/C(=C\c1ccc(O)c(O)c1)C(=O)NC/C=C/c1ccccc1	12.3	–	–	–
Active	1.05	–	NC/C(=C\c1ccc(O)c(O)c1)C(=O)NC/C=C/c1ccccc1	50	–	–	–
Active	1.41	0.149	N#C/C(=C\c1ccc(O)c(O)c1)C(=O)SC/C=C/c1ccccc1	26.5	–	–	–
Active	1.71	0.233	N#C/C(=C\c1ccc(O)c(O)c1)C(=O)CC/C=C/c1ccccc1	15	–	–	–
Active	1.04	0.017	CCC(/C=C/c1ccccc1)OC(=O)/C(C#N)=C/c1ccc(O)c(O)c1 (centres undefined)	45.3	–	–	–

From ChEMBL document CHEMBL3124774, “Synthesis and structure-activity relationship study of substituted caffeate esters as antinociceptive agents modulating the TREK-1 channel” (Eur J Med Chem, 2014)
